Assay results from different studies.
Protocols differ between the studies behind these lines. pIC50: −log10 of the molar value.
Cell line: A549

| SMILES | assay | conditions | pIC50 |
| --- | --- | --- | --- |
| Nc1ccc(Cl)c[n+]1[Pt-2]([Cl])([Cl])[n+]1cc(Cl)ccc1N | cell growth or viability, MTT | 48 h | 5.20 |
| COc1cc2ncnc(Nc3ccc(F)c(Cl)c3)c2cc1NC(=O)N/N=C/CN1CCN(C)CC1 | cell growth or viability, MTT | 72 h | 5.18 |
| Nc1ccc(-c2csc(Nc3ccc4c(O)ncnc4c3)n2)cc1 | cell growth or viability, MTT |  | 4.53 |
| O=C(NC(=S)NCc1ccc(CNC(=S)NC(=O)c2ccc3ccccc3c2)cc1)c1ccc2ccccc2c1 | cell growth or viability | 48 h | 5.55 |
| COc1cccc(C(=O)O[C@@H]2CN3Cc4c(cc5c(c4OC)OCO5)[C@@]24C=C[C@H](OC)C[C@@H]34)c1 | cell growth or viability, WST-1 |  | < 5.00 |
| COc1cc(N(C)CCN(C)C)c(NC(=O)C=C(C)C)cc1Nc1nc(N2CCc3sccc3C2)c2sccc2n1 | cell growth or viability, MTT |  | 4.56 |
| O=C(Nc1nnc(-c2cc3ccccc3[nH]2)s1)c1cc2c([nH]c3ccccc32)c(-c2ccc(F)cc2)n1 | cell growth or viability, MTT | 72 h | 5.44 |
| CS(=O)(=O)c1ccc(-n2cc(/C=N/N=c3\[nH]c(-c4ccc([N+](=O)[O-])cc4)cs3)c(-c3ccc([N+](=O)[O-])cc3)n2)cc1 | cell growth or viability, MTT | 48 h | 4.65 |
| COc1c(C)cnc(COc2ccc(NC(=O)Nc3cc(F)cc(F)c3)cc2)c1C | cell growth or viability, MTT | 72 h | 4.99 |
| COc1cc(C=C(C(=O)/C=C/c2ccc(OC)c(OC)c2)C(=O)/C=C/c2ccc(OC)c(OC)c2)ccc1O | colony formation | 9 days | > 6.70 |
| CCCCCCCCCCCC(=O)Oc1c(C)c(O)c(C(=O)/C=C/c2ccccc2)c(OC)c1C | cell growth or viability, SRB | 72 h | < 4.30 |
| COc1ccccc1/C=C/CNCC(O)COc1cccc2ccccc12 (stereo not shown) | cell growth or viability, CCK-8 | 72 h | 4.77 |
| O=C(NNC(=O)c1ccc(Nc2nccc(-c3ccc(Cl)cc3)n2)cc1)NC1CCCCC1 | cell growth or viability, MTT | 24 h | < 4.40 |
| COc1ccc2c(c1)/C(=N/NC(=O)c1cc3ccccc3[nH]1)C(=O)N2 | cell growth or viability |  | 5.18 |
| C=CC(=O)N1CCC[C@@H](n2nc(-c3ccc(Oc4ccccc4)cc3)c3c(N)ncnc32)C1 | cell growth or viability |  | < 5.00 |
| COc1ccccc1CNCC(O)COc1cccc2[nH]c3ccccc3c12 (stereo not shown) | cell growth or viability, CCK-8 | 72 h | 4.86 |
| COc1cc2ncnc(Nc3ccc(F)c(Cl)c3)c2cc1NC(=O)N/N=C/CN1CCCCC1 | cell growth or viability, MTT | 72 h | 5.25 |
| C/C=C/C(=O)Nc1cc(Nc2nc(Nc3cnn(C)c3)c3sccc3n2)c(OC)cc1N(C)CCN(C)C | cell growth or viability, MTT |  | 4.59 |
| CC1=C(O)C(=O)C=C2C1=CC=C1[C@@]2(C)CC[C@@]2(C)[C@@H]3C[C@](C)(C(=O)OCCCN4C(=O)C5C=CC=CC5C4=O)CC[C@]3(C)CC[C@]12C (stereo partly shown) | cell growth or viability, MTT | 48 h | 5.44 |
| COc1ccc(NC(=O)Nc2ccc(OCc3ncc(C)c(OC)c3C)cc2)cc1 | cell growth or viability, MTT | 72 h | 4.89 |
| CN1CCN(CCn2cccc2/C=N/NC(=O)Nc2cc3c(Nc4ccc(F)c(Cl)c4)ncnc3cc2O[C@H]2CCOC2)CC1 | cell growth or viability, MTT | 72 h | 5.52 |
| O=C(/N=C1\S/C(=C\c2ccc(Cl)cc2)C(=O)N1C1CCCCC1)c1ccc2ccccc2c1 | cell growth or viability | 48 h | 4.75 |
